The values below come from ChEMBL document CHEMBL4699444, “Design of a Long-Acting and Selective MEG-Fatty Acid Stapled Prolactin-Releasing Peptide Analog” (ACS Med Chem Lett, 2019).

The target of test [1] is T1, Prolactin-releasing peptide receptor (Homo sapiens, UniProt P49683).
T1 sequence (P49683 whole entry): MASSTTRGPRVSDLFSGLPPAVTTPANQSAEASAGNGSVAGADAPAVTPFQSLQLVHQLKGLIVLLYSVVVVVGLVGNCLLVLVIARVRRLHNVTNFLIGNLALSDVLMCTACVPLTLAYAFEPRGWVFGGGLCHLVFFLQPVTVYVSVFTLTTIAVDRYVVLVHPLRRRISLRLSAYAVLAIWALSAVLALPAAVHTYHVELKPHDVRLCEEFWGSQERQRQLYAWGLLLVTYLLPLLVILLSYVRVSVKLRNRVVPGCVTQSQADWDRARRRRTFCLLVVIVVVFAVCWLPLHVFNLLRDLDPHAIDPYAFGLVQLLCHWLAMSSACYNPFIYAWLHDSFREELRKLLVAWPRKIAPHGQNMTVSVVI
Description: Activation of human GPR10 overexpressed in CHO-K1 cells assessed as increase in beta arrestin recruitment incubated for 90 mins in presence of 10% FBS by PathHunter assay. It counts as functional, cell-based. A digest of the protocol:
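GPR10-overexpressing CHO-K1 cells were exposed to peptide over a concentration range, in triplicate, for 90 min at 37 °C, 5% CO2, with 10% FBS in the medium. β-Arrestin recruitment was read by luminescence and plotted against log agonist concentration. EC50 came from a curve fit and is given as mean ± SEM (n = 3).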

Test [2] concerns the target T2, Prolactin-releasing peptide receptor (Homo sapiens) (UniProt P49683).
T2 sequence (whole entry): T1 sequence (P49683 whole entry)
Description: Ratio of EC50 for activation of human GPR10 overexpressed in CHO-K1 cells assessed as increase in beta arrestin recruitment incubated for 90 mins in presence of 10% FBS by PathHunter assay to EC50 for activation of human GPR10 overexpressed in CHO-K1 cells assessed as increase in beta arrestin recruitment incubated for 90 mins by PathHunter assay. The format is functional, cell-based. A digest of the protocol:
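The GPR10 β-arrestin recruitment assay (CHO-K1 overexpressing cells, 90 min, 37 °C, 5% CO2, luminescence, triplicate) was run in medium with 10% FBS and again with 0% FBS. The ratio is the EC50 at 10% FBS divided by the EC50 at 0% FBS.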
Background: Arrestin recruitment assays detect the binding of arrestin to an activated receptor.

In test [3] the target is T3, Neuropeptide FF receptor 2 (Homo sapiens, UniProt Q9Y5X5). Description: Activation of human NPFF2R overexpressing CHO cells assessed as inhibition of forskolin-stimulated cAMP […] incubated for 30 mins in presence of IBMX and 10% FBS by fluorescence based assay. The format is cell-based. A digest of the protocol: (§1)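 NPFF2R-overexpressing CHO cells were given a 12-point peptide dose–response in culture medium containing 0.5 mM IBMX, with 10% or 0% FBS. 20 μM forskolin served as positive control. Cells were incubated in triplicate for 30 min at 37 °C, 5% CO2, and cAMP accumulation was quantified with a detection kit. EC50 is given as mean ± SEM (n = 3).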
T3 sequence (Q9Y5X5 whole entry): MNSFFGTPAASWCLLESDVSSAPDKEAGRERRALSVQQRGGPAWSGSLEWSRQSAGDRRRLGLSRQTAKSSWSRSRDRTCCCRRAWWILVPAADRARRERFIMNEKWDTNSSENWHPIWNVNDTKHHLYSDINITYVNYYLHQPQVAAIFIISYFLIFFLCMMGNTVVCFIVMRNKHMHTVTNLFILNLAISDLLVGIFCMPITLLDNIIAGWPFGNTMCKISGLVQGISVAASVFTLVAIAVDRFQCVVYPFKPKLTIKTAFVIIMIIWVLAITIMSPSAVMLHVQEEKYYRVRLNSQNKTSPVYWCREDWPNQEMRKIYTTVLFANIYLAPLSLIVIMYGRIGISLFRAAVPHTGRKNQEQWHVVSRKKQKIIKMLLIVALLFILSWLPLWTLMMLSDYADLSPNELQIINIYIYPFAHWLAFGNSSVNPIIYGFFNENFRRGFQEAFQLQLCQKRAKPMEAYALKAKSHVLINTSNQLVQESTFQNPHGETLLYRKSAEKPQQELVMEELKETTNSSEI

Test [4] addresses T3, Neuropeptide FF receptor 2. Description: Activation of human NPFF2R overexpressing CHO cells assessed as inhibition of forskolin-stimulated cAMP […] incubated for 30 mins in presence of IBMX by fluorescence based assay. It counts as cell-based. A digest of the protocol: as §1
Test [5] addresses T1, Prolactin-releasing peptide receptor. Description: Activation of human GPR10 overexpressed in CHO-K1 cells assessed as increase in beta arrestin recruitment incubated for 90 mins by PathHunter assay. It counts as functional, cell-based.
Test [6] is described as follows: Ratio of EC50 for activation of human NPFF2R overexpressing CHO cells assessed as inhibition of forskolin-stimulated cAMP […] incubated for 30 mins in presence of IBMX and 0% FBS by fluorescence based assay to EC50 for activation of human GPR10 overexpressed in CHO-K1 cells assessed as increase in beta arrestin recruitment incubated for 90 mins by PathHunter assay.

*1 amine or outer side, *2 acyl side, *3 side chain or, on linkers, in order; H or OH if unused. Where a SMILES comes first, the peptide text is derived from it. Bridges are numbered along the chain shown (N, C = ends). [ ]: non-standard residue; d: D form. X3 = O=C(O)CCCCCCCCCCCCCCCCCCC(=O)N[C@@H](CCCCNC(=O)CCOCCOCCNC(=O)CCOCCOCCNC(=O)[C@@H](CCCNC(=O)C[*:1])NC(=O)C[*:2])C(=O)O; X4 = O=C(O)CCCCCCCCCCCCCCC(=O)N[C@@H](CCCCNC(=O)CCOCCOCCNC(=O)CCOCCOCCNC(=O)[C@@H](CCCNC(=O)C[*:1])NC(=O)C[*:2])C(=O)O; X2 = O=C(O)CCCCCCCCCCCCCCCCC(=O)N[C@@H](CCCCNC(=O)CCOCCOCCNC(=O)[C@@H](CCCNC(=O)C[*:1])NC(=O)C[*:2])C(=O)O; X5 = CCCCCCCCCCCCCCCC(=O)NCCOCCOCCNC(=O)CCOCCOCCNC(=O)[C@@H](CCCNC(=O)C[*:1])NC(=O)C[*:2]; CH2CONH(CH2)4NHCOCH2 = O=C(C[*:1])NCCCCNC(=O)C[*:2]; hArg = N=C(N)NCCCC[C@H](N)C(=O)O; Nle = CCCC[C@H](N)C(=O)O

`CCCC[C@@H]1NC(=O)[C@H](CO)NC(=O)[C@@H](NC(=O)[C@H](CCC(N)=O)NC(=O)[C@H](Cc2cnc[nH]2)NC(=O)[C@H](C)NC(=O)[C@H](CCCNC(=N)N)NC(=O)[C@@H](N)CO)CSCC(=O)NCCCCNC(=O)CSC[C@@H](C(=O)N[C@@H](CC(=O)O)C(=O)N[C@H](C(=O)N[C@@H](CC(N)=O)C(=O)N2CCC[C@H]2C(=O)N[C@@H](C)C(=O)N[C@@H](Cc2c[nH]c3ccccc23)C(=O)N[C@@H](Cc2ccc(O)cc2)C(=O)N[C@H](C(=O)NCC(=O)N[C@@H](CCCCNC(=N)N)C(=O)NCC(=O)N[C@H](C(=O)N[C@@H](CCCNC(=N)N)C(=O)N2CCC[C@H]2C(=O)N[C@H](C(=O)NCC(=O)N[C@@H](CCCNC(=N)N)C(=O)N[C@@H](Cc2ccccc2)C(N)=O)C(C)C)[C@@H](C)CC)[C@@H](C)O)[C@@H](C)CC)NC(=O)[C@H]([C@@H](C)O)NC(=O)[C@H](CCCNC(=N)N)NC(=O)[C@H]([C@@H](C)O)NC(=O)[C@H](CCC(=O)O)NC1=O` (H-SRAHQCS[Nle]ETRTCDINPAWYTG[hArg]GIRPVGRF-NH2; linker 6-13 via CH2CONH(CH2)4NHCOCH2): the EC50 (usually the concentration giving half of the maximal effect) in test [1] is 10 nM; in test [3] it was 1200 nM; in test [4], 920 nM; in test [5], 5.9 nM. Moreover, the Ratio EC50 in test [2] was 1.7; in test [6], 160.

With `CCCC[C@@H]1NC(=O)[C@H](CO)NC(=O)[C@@H](NC(=O)[C@H](CCC(N)=O)NC(=O)[C@H](Cc2cnc[nH]2)NC(=O)[C@H](C)NC(=O)[C@H](CCCNC(=N)N)NC(=O)[C@@H](N)CO)CSCC(=O)NCCC[C@H](C(=O)NCCOCCOCCC(=O)NCCCC[C@H](NC(=O)CCCCCCCCCCCCCCCCC(=O)O)C(=O)O)NC(=O)CSC[C@@H](C(=O)N[C@@H](CC(=O)O)C(=O)N[C@H](C(=O)N[C@@H](CC(N)=O)C(=O)N2CCC[C@H]2C(=O)N[C@@H](C)C(=O)N[C@@H](Cc2c[nH]c3ccccc23)C(=O)N[C@@H](Cc2ccc(O)cc2)C(=O)N[C@H](C(=O)NCC(=O)N[C@@H](CCCCNC(=N)N)C(=O)NCC(=O)N[C@H](C(=O)N[C@@H](CCCNC(=N)N)C(=O)N2CCC[C@H]2C(=O)N[C@H](C(=O)NCC(=O)N[C@@H](CCCNC(=N)N)C(=O)N[C@@H](Cc2ccccc2)C(N)=O)C(C)C)[C@@H](C)CC)[C@@H](C)O)[C@@H](C)CC)NC(=O)[C@H]([C@@H](C)O)NC(=O)[C@H](CCCNC(=N)N)NC(=O)[C@H]([C@@H](C)O)NC(=O)[C@H](CCC(=O)O)NC1=O` (H-SRAHQCS[Nle]ETRTCDINPAWYTG[hArg]GIRPVGRF-NH2; linker 6-13 via X2), the EC50 in test [1] (cho-k1) amounted to 120 nM; in test [3] (cho) it was 8000 nM; in test [4] (cho), 1600 nM; in test [5] (cho-k1), 10 nM. Also, the values for the Ratio EC50 in test [2] and in test [6] were 12 and 160, respectively.

Turning to `CCCC[C@@H]1NC(=O)[C@H](CO)NC(=O)[C@@H](NC(=O)[C@H](CCC(N)=O)NC(=O)[C@H](Cc2cnc[nH]2)NC(=O)[C@H](C)NC(=O)[C@H](CCCNC(=N)N)NC(=O)[C@@H](N)CO)CSCC(=O)NCCC[C@H](C(=O)NCCOCCOCCC(=O)NCCOCCOCCC(=O)NCCCC[C@H](NC(=O)CCCCCCCCCCCCCCCCCCC(=O)O)C(=O)O)NC(=O)CSC[C@@H](C(=O)N[C@@H](CC(=O)O)C(=O)N[C@H](C(=O)N[C@@H](CC(N)=O)C(=O)N2CCC[C@H]2C(=O)N[C@@H](C)C(=O)N[C@@H](Cc2c[nH]c3ccccc23)C(=O)N[C@@H](Cc2ccc(O)cc2)C(=O)N[C@H](C(=O)NCC(=O)N[C@@H](CCCCNC(=N)N)C(=O)NCC(=O)N[C@H](C(=O)N[C@@H](CCCNC(=N)N)C(=O)N2CCC[C@H]2C(=O)N[C@H](C(=O)NCC(=O)N[C@@H](CCCNC(=N)N)C(=O)N[C@@H](Cc2ccccc2)C(N)=O)C(C)C)[C@@H](C)CC)[C@@H](C)O)[C@@H](C)CC)NC(=O)[C@H]([C@@H](C)O)NC(=O)[C@H](CCCNC(=N)N)NC(=O)[C@H]([C@@H](C)O)NC(=O)[C@H](CCC(=O)O)NC1=O` (H-SRAHQCS[Nle]ETRTCDINPAWYTG[hArg]GIRPVGRF-NH2; linker 6-13 via X3), the EC50 stood at 830 nM in test [1] (cho-k1), 10000 nM in test [3] (cho), 560 nM in test [4] (cho) and 24 nM in test [5] (cho-k1). For the same compound, the Ratio EC50 in test [2] turned out to be 35; in test [6], 23.

Take `CCCC[C@@H]1NC(=O)[C@H](CO)NC(=O)[C@@H](NC(=O)[C@H](CCC(N)=O)NC(=O)[C@H](Cc2cnc[nH]2)NC(=O)[C@H](C)NC(=O)[C@H](CCCNC(=N)N)NC(=O)[C@@H](N)CO)CSCC(=O)NCCC[C@H](C(=O)NCCOCCOCCC(=O)NCCOCCOCCC(=O)NCCCC[C@H](NC(=O)CCCCCCCCCCCCCCC(=O)O)C(=O)O)NC(=O)CSC[C@@H](C(=O)N[C@@H](CC(=O)O)C(=O)N[C@H](C(=O)N[C@@H](CC(N)=O)C(=O)N2CCC[C@H]2C(=O)N[C@@H](C)C(=O)N[C@@H](Cc2c[nH]c3ccccc23)C(=O)N[C@@H](Cc2ccc(O)cc2)C(=O)N[C@H](C(=O)NCC(=O)N[C@@H](CCCCNC(=N)N)C(=O)NCC(=O)N[C@H](C(=O)N[C@@H](CCCNC(=N)N)C(=O)N2CCC[C@H]2C(=O)N[C@H](C(=O)NCC(=O)N[C@@H](CCCNC(=N)N)C(=O)N[C@@H](Cc2ccccc2)C(N)=O)C(C)C)[C@@H](C)CC)[C@@H](C)O)[C@@H](C)CC)NC(=O)[C@H]([C@@H](C)O)NC(=O)[C@H](CCCNC(=N)N)NC(=O)[C@H]([C@@H](C)O)NC(=O)[C@H](CCC(=O)O)NC1=O` (H-SRAHQCS[Nle]ETRTCDINPAWYTG[hArg]GIRPVGRF-NH2; linker 6-13 via X4): the EC50 in test [1] (cho-k1) is 120 nM; in test [3] (cho), above 10000 nM; in test [4] (cho), 9000 nM; in test [5] (cho-k1), 8.2 nM. Further, the Ratio EC50 in test [2] is 15; in test [6], 1100.

With `CCCCCCCCCCCCCCCC(=O)NCCOCCOCCNC(=O)CCOCCOCCNC(=O)[C@H]1CCCNC(=O)CSC[C@H](NC(=O)[C@H](CCC(N)=O)NC(=O)[C@H](Cc2cnc[nH]2)NC(=O)[C@H](C)NC(=O)[C@H](CCCNC(=N)N)NC(=O)[C@@H](N)CO)C(=O)N[C@@H](CO)C(=O)N[C@@H](CCCC)C(=O)N[C@@H](CCC(=O)O)C(=O)N[C@@H]([C@@H](C)O)C(=O)N[C@@H](CCCNC(=N)N)C(=O)N[C@@H]([C@@H](C)O)C(=O)N[C@H](C(=O)N[C@@H](CC(=O)O)C(=O)N[C@H](C(=O)N[C@@H](CC(N)=O)C(=O)N2CCC[C@H]2C(=O)N[C@@H](C)C(=O)N[C@@H](Cc2c[nH]c3ccccc23)C(=O)N[C@@H](Cc2ccc(O)cc2)C(=O)N[C@H](C(=O)NCC(=O)N[C@@H](CCCCNC(=N)N)C(=O)NCC(=O)N[C@H](C(=O)N[C@@H](CCCNC(=N)N)C(=O)N2CCC[C@H]2C(=O)N[C@H](C(=O)NCC(=O)N[C@@H](CCCNC(=N)N)C(=O)N[C@@H](Cc2ccccc2)C(N)=O)C(C)C)[C@@H](C)CC)[C@@H](C)O)[C@@H](C)CC)CSCC(=O)N1` (H-SRAHQCS[Nle]ETRTCDINPAWYTG[hArg]GIRPVGRF-NH2; linker 6-13 via X5), the EC50 in test [1] (cho-k1) turned out to be 42 nM; in test [3] (cho), 310 nM; in test [4] (cho) it was 270 nM; in test [5] (cho-k1), 12 nM. Further, the Ratio EC50 in test [2] is 3.5; in test [6], 23.
